Laboratory results: ChEMBL document CHEMBL4825663 (J Med Chem, 2021)
Converted amounts (≈) assume the structure as drawn. Blank lines part the entries; values can stand above or below the molecule they belong to.

Key:
[1] = Toxicity in Sprague-Dawley rat assessed as enlargement of mesenteric lymph nodes at >= 50 mg/kg, po and measured after 4 to 13 weeks; format: organism-based, Mesenteric lymph node; conditions: in vivo, time 4-13 weeks
[2] = Drug distribution in Beagle dog spinal cord; format: ADME, tissue-based, Canis lupus familiaris; conditions: in vivo
[3] = Drug distribution in Beagle dog liver; format: ADME, tissue-based, Canis lupus familiaris; conditions: in vivo
[4] = Drug distribution in Beagle dog bile; format: ADME, tissue-based, Canis lupus familiaris; conditions: in vivo
[5] = Cmax in human at 900 mg, po administered as single dose; format: ADME, organism-based; parameters: route oral, dose 900 mg; conditions: in vivo
[6] = Drug distribution in Beagle dog brain; format: ADME, tissue-based, Canis lupus familiaris; conditions: in vivo
[7] = AUClast in Sprague-Dawley rat at 3 mg/kg, iv measured upto 48 hrs by LC-MS/MS analysis; format: ADME, organism-based; parameters: route intravenous, dose 3 mg/kg, time <=48; conditions: in vivo
In short: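 Single dose in male Sprague-Dawley rats and male Beagle dogs (n = 3 per species), given 3 mg/kg IV or 10 mg/kg PO. Plasma was sampled to derive Cmax, Tmax, T1/2 and AUClast by each route. Oral bioavailability (F) was calculated from the PO and IV AUClast.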

[8] = biological target: T1, Broad substrate specificity ATP-binding cassette transporter ABCG2 (Homo sapiens, UniProt Q9UNQ0); assay: Inhibition of sulfasalazine-stimulated BCRP ATP ase activity (unknown origin)
T1 sequence (Q9UNQ0 whole entry): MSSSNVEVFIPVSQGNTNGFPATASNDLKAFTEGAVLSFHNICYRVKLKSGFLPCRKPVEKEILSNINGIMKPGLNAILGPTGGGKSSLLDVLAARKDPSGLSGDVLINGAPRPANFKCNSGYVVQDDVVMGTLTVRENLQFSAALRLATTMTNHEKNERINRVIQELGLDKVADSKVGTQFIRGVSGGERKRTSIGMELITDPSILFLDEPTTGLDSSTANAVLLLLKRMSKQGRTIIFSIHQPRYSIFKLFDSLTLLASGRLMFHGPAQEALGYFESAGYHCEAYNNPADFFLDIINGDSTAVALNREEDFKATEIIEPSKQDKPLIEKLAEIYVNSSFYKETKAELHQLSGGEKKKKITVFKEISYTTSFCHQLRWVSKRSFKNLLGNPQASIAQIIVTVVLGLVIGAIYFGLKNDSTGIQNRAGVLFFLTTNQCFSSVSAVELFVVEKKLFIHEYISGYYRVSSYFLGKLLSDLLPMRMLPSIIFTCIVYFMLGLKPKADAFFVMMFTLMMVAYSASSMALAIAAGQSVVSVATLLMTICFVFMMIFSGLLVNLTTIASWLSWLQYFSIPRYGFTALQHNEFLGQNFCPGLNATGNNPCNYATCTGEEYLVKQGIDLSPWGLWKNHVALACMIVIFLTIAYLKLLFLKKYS

[9] = Aqueous solubility of compound at pH 3.8; format: physicochemical; conditions: aqueous solution
[10] = Inhibition of P-gp in MDCK-MDR1 cells assessed as reduction in basal to apical transport of paclitaxel measured after 120 mins by LC-MS/MS analysis; format: cell-based; conditions: Canis lupus familiaris, MDCK-MDR1, 2 h
[11] = biological target: ATP-dependent translocase ABCB1 (Homo sapiens, UniProt P08183); assay: Inhibition of paclitaxel stimulated- P-gp ATPase activity (unknown origin)
[12] = Drug distribution in Sprague-Dawley rat spinal cord; format: ADME, tissue-based; conditions: in vivo
[13] = Tmax in Sprague-Dawley rat at 10 mg/kg, po measured upto 48 hrs by LC-MS/MS analysis; conditions: in vivo
[14] = Ratio of drug concentration in BALB/c mouse kidney to plasma at 20 mg/kg, po measured upto 24 hrs in presence of 10 mg/kg encequidar by LC-MS/MS analysis; format: ADME, organism-based
[15] = Oral bioavailability in Sprague-Dawley rat at 20 mg/kg measured upto 24 hrs by LC-MS/MS analysis; format: ADME, organism-based; conditions: in vivo
NCI-H460 [16] = assay: Antitumor activity against human NCI-H460 cells xenografted in athymic nude mouse assessed as median tumor growth delay at 50 mg/kg, po administered every other day for 4 doses in presence of 20 mg/kg encequidar and monitored for 48 days; format: functional; conditions: time 48 day
In short: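 Female athymic NCr-nu mice bearing subcutaneous NCI-H460 human lung tumor xenografts. Paclitaxel (30, 40 or 50 mg/kg) and the P-gp inhibitor (12, 16 or 20 mg/kg; ratio 2.5:1) given together as one oral gavage solution every other day for four doses. IV paclitaxel (18 and 24 mg/kg) on the same schedule for comparison. Tumor weights and body weights followed for 48 days after implantation. Read-out: median tumor growth delay.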

[17] = Tmax in Sprague-Dawley rat at 20 mg/kg, po measured upto 24 hrs in presence of 10 mg/kg encequidar by LC-MS/MS analysis; format: ADME, organism-based; conditions: in vivo
[18] = Cmax in Sprague-Dawley rat at 20 mg/kg, po measured upto 24 hrs in presence of 10 mg/kg encequidar by LC-MS/MS analysis; format: ADME, organism-based; parameters: route oral, dose 20 mg/kg, time <=24; conditions: in vivo
NCI-H460 [19] = assay: Antitumor activity against human NCI-H460 cells xenografted in athymic nude mouse assessed as median tumor growth delay at 18 mg/kg, iv administered every other day for 4 doses and monitored for 48 days; format: functional; conditions: time 48 day
In short: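 Female athymic NCr-nu mice carried subcutaneous NCI-H460 xenografts. […] Tumor weights and body weights were followed for 48 days after implantation. Read-out was median tumor growth delay.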

[20] = Drug distribution in BALB/c mouse kidney at 20 mg/kg, po measured upto 24 hrs in presence of 10 mg/kg encequidar by LC-MS/MS analysis; format: ADME, organism-based; conditions: in vivo
[21] = Drug metabolism in dog plasma assessed as metabolic ratio of 6alpha-hydroxypaclitaxel at 6 mg/kg, po in presence of 3 mg/kg encequidar; format: ADME, organism-based, Canis lupus familiaris; conditions: in vivo
[22] = Half life in Sprague-Dawley rat at 6 mg/kg, iv measured upto 24 hrs by LC-MS/MS analysis; conditions: in vivo
[23] = Drug accumulation in Sprague-Dawley rat plasma at 20 mg/kg, po administered once per week for 4 weeks in presence of 10 mg/kg encequidar by LC-MS/MS analysis; format: ADME, organism-based; conditions: in vivo, 672 h
[24] = AUClast in Sprague-Dawley rat at 20 mg/kg, po measured upto 24 hrs by LC-MS/MS analysis; format: ADME, organism-based; parameters: route oral, dose 20 mg/kg, time <=24; conditions: in vivo
[25] = Drug metabolism in dog plasma assessed as metabolic ratio of 3-p-hydroxypaclitaxel at 6 mg/kg, po in presence of 3 mg/kg encequidar; format: ADME, organism-based, Canis lupus familiaris; conditions: in vivo
[26] = Half life in Sprague-Dawley rat at 20 mg/kg, po measured upto 24 hrs by LC-MS/MS analysis; conditions: in vivo
[27] = Toxicity in athymic nude mouse xenografted with human MDA-MB-231 cells assessed as reduction in body weight at 30 mg/kg, po administered every other day for 4 doses in presence of 12 mg/kg encequidar and monitored for 70 to 82 days; format: organism-based; parameters: scale not given: the % may be the effect or the level left; conditions: in vivo, time 70-82 day
In short: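 Female athymic NCr-nu mice (n = 10/group) bearing subcutaneous MDA-MB-231 xenografts were treated from day 8. […] Individual body weights were monitored for 82 days after implantation.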

Chain of ATP-dependent translocase ABCB1 (P08183 whole entry): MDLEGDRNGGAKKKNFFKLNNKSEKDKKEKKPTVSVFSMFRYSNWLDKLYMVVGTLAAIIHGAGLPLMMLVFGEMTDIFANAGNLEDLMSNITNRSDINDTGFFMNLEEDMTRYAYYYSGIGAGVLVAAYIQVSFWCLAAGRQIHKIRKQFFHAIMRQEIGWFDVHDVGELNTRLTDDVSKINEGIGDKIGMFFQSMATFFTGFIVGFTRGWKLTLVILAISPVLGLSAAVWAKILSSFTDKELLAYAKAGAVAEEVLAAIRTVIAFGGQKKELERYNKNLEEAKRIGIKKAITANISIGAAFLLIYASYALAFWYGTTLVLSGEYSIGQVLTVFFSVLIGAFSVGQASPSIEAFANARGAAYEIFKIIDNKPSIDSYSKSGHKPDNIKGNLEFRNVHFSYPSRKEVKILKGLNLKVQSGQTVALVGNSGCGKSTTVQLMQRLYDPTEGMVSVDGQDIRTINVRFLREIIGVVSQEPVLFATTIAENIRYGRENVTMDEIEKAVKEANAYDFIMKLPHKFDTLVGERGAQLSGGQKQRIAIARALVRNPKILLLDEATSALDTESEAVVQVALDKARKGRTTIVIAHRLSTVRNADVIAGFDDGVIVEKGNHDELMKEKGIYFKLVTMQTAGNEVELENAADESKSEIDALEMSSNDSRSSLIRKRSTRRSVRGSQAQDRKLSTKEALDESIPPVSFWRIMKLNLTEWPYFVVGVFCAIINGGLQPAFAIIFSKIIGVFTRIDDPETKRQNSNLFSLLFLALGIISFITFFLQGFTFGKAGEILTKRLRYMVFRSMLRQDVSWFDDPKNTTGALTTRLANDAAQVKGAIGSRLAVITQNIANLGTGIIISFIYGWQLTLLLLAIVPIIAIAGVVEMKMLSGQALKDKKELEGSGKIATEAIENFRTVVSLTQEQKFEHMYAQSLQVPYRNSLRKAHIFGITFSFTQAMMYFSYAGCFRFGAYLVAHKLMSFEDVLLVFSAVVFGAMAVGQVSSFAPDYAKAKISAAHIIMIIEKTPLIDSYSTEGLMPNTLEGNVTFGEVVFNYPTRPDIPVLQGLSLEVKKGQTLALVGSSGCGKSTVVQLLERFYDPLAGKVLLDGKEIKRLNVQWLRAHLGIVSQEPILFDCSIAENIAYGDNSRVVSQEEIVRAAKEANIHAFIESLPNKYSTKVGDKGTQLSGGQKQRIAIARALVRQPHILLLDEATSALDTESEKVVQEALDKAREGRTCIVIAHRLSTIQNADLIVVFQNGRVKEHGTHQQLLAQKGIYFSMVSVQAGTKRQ

Drug uptake [2]: Not Active
Drug uptake [3]: Active
Drug uptake [4]: Active
Cmax [5]: 6.6 ng/mL
Drug uptake [6]: Not Active
AUC(0-t) at 48 h [7]: 619 ng·h/mL
IC50 [8]: > 3.72 µM
solubility [9]: 0.219 µg/mL (≈ 0.318 µM)
IC50 [10]: 35 nM
IC50 [11]: 0.6 nM
Drug uptake [12]: Not Active
Tmax [13]: 8 h
Compound: COc1cc2c(cc1OC)CN(CCc1ccc(-n3nnc(-c4cc(OC)c(OC)cc4NC(=O)c4cc(=O)c5ccccc5o4)n3)cc1)CC2
Activity [1]: Toxic

Compound: CC(=O)O[C@H]1C(=O)[C@@]2(C)[C@H]([C@H](OC(=O)c3ccccc3)[C@]3(O)C[C@H](OC(=O)[C@H](O)[C@@H](NC(=O)c4ccccc4)c4ccccc4)C(C)=C1C3(C)C)[C@]1(OC(C)=O)CO[C@@H]1C[C@@H]2O [PACLITAXEL]
Kp at 24 h [14]: > 1
bioavailability [15]: 3.4%
Time (NCI-H460 [16]): 12.7 days
Tmax [17]: 1 h
Cmax [18]: 1250 ng/mL
Time (NCI-H460 [19]): 8.5 days
Drug uptake [20]: Active
Ratio [21]: 0.76
half-life at 24 h [22]: 462 min
Drug uptake [23]: Not Active
AUC(0-t) at 24 h [24]: 308 ng·h/mL
Ratio [25]: 0.01
half-life at 24 h [26]: 480 min
Activity [27]: 5%
